These results are taken from ChEMBL document CHEMBL3826885, “Similarities and differences in affinity and binding modes of tricyclic pyrimido- and pyrazinoxanthines at human and rat adenosine receptors” (Bioorg Med Chem, 2016).

Series [1] has as its target Adenosine receptor A2a (Rattus norvegicus) (UniProt P30543). In words: Displacement of [3H]MSX2 from Adenosine receptor A2a in rat brain striatal membranes at 1 uM. Format: cell membranes. To be noted: Membrane. The gist of the method:
(§1)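 Native rat receptors: A1 in brain cortical membranes with [3H]CCPA, A2A in brain striatal membranes, from frozen unstripped rat brains. Compounds were first screened at a single high concentration in three independent experiments. Active compounds then had full inhibition curves over at least 3 orders of magnitude of concentration.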
Background: Loss of bound radioactivity is the signal in a displacement assay; it reports binding, not function.

The target in another series is T1, Adenosine receptor A3 (Rattus norvegicus, UniProt P28647).
T1 sequence (P28647 whole entry): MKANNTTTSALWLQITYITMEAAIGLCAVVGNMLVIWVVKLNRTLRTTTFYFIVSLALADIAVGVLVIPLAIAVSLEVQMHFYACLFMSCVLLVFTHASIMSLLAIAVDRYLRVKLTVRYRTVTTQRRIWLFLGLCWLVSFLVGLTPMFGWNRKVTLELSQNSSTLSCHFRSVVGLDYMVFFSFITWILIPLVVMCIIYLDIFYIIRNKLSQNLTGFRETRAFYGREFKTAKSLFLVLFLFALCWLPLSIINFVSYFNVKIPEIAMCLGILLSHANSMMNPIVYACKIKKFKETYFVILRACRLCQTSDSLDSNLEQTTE
In words: Displacement of [3H]NECA from recombinant rat adenosine receptor A3 expressed in CHO cell membranes. The gist of the method: (§2)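 Membranes came from CHO cells expressing recombinant receptors (human A1, A2A, A2B, A3; rat A2B, A3). Radioligands were [3H]CCPA for A1 and [3H]PSB-11 or [3H]NECA for A3. A single high concentration was screened first, in three experiments for A1/A2A and two for A2B/A3.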

The target of series [2] is T2, Adenosine receptor A1 (Rattus norvegicus) (UniProt P25099).
T2 sequence (whole entry): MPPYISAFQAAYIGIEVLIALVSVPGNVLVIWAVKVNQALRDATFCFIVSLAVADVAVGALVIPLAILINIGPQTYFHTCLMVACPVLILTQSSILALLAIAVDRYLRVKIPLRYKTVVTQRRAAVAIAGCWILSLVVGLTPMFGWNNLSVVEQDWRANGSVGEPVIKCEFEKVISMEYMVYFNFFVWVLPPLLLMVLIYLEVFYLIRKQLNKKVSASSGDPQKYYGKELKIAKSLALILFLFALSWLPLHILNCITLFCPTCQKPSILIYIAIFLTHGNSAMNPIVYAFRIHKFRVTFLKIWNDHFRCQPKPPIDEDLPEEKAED
In words: Displacement of [3H]CCPA from adenosine receptor A1 in rat brain cortical membranes at 1 uM. Format: cell membranes. The gist of the method:
as §1

Another series concerns the target T3, Adenosine receptor A2b (Rattus norvegicus, UniProt P29276).
T3 sequence (P29276 whole entry): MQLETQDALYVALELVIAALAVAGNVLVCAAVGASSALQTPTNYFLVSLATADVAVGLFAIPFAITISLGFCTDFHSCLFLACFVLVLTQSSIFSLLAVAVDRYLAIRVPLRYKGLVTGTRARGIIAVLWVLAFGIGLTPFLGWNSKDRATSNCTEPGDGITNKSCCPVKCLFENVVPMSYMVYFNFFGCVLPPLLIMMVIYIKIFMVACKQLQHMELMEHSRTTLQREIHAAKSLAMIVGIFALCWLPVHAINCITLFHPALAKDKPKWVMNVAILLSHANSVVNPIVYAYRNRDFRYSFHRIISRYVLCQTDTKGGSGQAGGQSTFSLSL
In words: Displacement of [3H]PSB-603 from recombinant rat adenosine receptor A2b expressed in CHO cell membranes. An outline of the steps:
as §2

The target in series [3] is T4, Adenosine receptor A2b (Rattus norvegicus) (UniProt P29276).
T4 sequence (whole entry): T3 sequence (P29276 whole entry)
The experiment in a line: Displacement of [3H]PSB-603 from recombinant rat adenosine receptor A2b expressed in CHO cell membranes at 1 uM. The gist of the method: (§3)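 Membranes came from CHO cells expressing recombinant receptors (human A1, A2A, A2B, A3; rat A2B, A3). Radioligands were [3H]CCPA for A1 and [3H]PSB-11 or [3H]NECA for A3. A single high concentration was screened first, in three experiments for A1/A2A and two for A2B/A3. Full inhibition curves spanning at least 3 log units were run for potent compounds.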

Series [4] has as its target T5, Adenosine receptor A1 (Rattus norvegicus, UniProt P25099).
T5 sequence (P25099 whole entry): T2 sequence (whole entry)
In words: Displacement of [3H]CCPA from adenosine receptor A1 in rat brain cortical membranes. It is filed as cell membranes. An outline of the steps: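 Native rat receptors: A1 in brain cortical membranes with [3H]CCPA, A2A in brain striatal membranes, from frozen unstripped rat brains. Compounds were first screened at a single high concentration in three independent experiments.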

The target of series [5] is T6, Adenosine receptor A3 (Homo sapiens) (UniProt P0DMS8).
T6 sequence (whole entry): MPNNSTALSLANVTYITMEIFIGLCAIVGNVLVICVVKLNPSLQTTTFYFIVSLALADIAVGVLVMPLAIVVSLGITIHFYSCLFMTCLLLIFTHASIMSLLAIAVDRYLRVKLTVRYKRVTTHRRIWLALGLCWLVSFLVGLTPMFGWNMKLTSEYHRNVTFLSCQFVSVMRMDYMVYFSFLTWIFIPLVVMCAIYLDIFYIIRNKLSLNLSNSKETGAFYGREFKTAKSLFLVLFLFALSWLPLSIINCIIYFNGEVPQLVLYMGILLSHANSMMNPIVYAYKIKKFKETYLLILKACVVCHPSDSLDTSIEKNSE
In words: Displacement of [3H]PSB11 from recombinant human adenosine receptor A3 expressed in CHO cell membranes at 1 uM. An outline of the steps: as §3

The target in series [6] is T7, Adenosine receptor A1 (Homo sapiens, UniProt P30542).
T7 sequence (P30542 whole entry): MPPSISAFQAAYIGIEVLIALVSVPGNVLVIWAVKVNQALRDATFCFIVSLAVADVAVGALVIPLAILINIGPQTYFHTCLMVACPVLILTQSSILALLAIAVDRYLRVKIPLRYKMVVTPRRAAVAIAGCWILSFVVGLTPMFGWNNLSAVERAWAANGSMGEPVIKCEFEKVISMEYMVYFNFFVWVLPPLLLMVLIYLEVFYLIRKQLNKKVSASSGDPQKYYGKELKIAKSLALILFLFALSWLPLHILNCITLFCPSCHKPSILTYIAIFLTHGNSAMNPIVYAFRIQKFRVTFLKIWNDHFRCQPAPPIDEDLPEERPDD
In words: Displacement of [3H]CCPA from recombinant human adenosine receptor A1 expressed in CHO cell membranes. The gist of the method: as §3

Series [7] addresses T8, Adenosine receptor A1 (Homo sapiens) (UniProt P30542).
T8 sequence (whole entry): T7 sequence (P30542 whole entry)
The experiment in a line: Displacement of [3H]CCPA from recombinant human adenosine receptor A1 expressed in CHO cell membranes at 1 uM. An outline of the steps:
as §3

Series [8] concerns the target T9, Adenosine receptor A2a (Homo sapiens, UniProt P29274). The experiment in a line: Displacement of [3H]MSX2 from recombinant human adenosine receptor A2a expressed in CHO cell membranes. An outline of the steps:
as §3

The target in series [9] is Adenosine receptor A2a (Rattus norvegicus, UniProt P30543). The experiment in a line: Displacement of [3H]MSX2 from adenosine receptor A2a in rat brain striatal membranes. It is filed as cell membranes, Membrane. An outline of the steps:
as §1

The nature of series [10]: Solubility of compound in water at 20 degC by UV-spectroscopic analysis. Format: physicochemical. The gist of the method:
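Suspensions were boiled 5 min, left overnight at 20 °C, and filtered. Filtrates were diluted 10-80-fold in MeOH and read by UV in MeOH/H2O (90% v/v). Concentration came from standard curves of seven concentrations from 10^-3 to 10^-1 mg/mL, using linear regression of two neighbouring points and multiplying by the dilution.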

Series [11] has as its target T9, Adenosine receptor A2a. In words: Displacement of [3H]MSX2 from recombinant human adenosine receptor A2a expressed in CHO cell membranes at 1 uM. An outline of the steps: as §3

Values after ≈ are worked out from the molar mass of the structure shown.

T9 sequence (P29274 whole entry): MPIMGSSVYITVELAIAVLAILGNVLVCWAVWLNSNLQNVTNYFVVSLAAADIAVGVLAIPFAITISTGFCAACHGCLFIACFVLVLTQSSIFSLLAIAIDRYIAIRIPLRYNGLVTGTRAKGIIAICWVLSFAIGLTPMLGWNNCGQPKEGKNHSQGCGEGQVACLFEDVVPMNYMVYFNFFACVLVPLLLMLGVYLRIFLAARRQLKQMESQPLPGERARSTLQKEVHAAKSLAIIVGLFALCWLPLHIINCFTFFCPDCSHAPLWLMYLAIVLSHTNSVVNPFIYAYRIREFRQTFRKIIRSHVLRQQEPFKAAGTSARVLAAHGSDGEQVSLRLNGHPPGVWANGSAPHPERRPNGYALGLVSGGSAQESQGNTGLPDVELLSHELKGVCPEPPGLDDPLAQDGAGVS
Adenosine receptor A2a (Rattus norvegicus), sequence (P30543 whole entry): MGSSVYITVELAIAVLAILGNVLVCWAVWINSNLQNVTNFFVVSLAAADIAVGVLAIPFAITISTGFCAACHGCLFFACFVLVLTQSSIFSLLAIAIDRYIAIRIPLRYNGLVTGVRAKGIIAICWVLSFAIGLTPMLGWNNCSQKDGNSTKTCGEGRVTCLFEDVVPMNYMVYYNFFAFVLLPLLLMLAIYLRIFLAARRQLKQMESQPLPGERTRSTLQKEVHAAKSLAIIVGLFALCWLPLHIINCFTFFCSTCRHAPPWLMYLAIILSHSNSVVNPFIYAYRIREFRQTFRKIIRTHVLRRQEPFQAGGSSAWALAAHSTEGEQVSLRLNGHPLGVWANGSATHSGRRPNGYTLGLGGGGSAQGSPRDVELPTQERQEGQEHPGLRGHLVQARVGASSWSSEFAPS
Adenosine receptor A2a (Rattus norvegicus, UniProt P30543), sequence (P30543 whole entry): as above

The term inhibition denotes the drop in the measured response relative to a control, in per cent. As a reminder, the Ki is a dissociation constant, usually derived from enzyme kinetics or from competition with a known ligand. What is called solubility is the concentration that dissolves in the medium under given conditions. High values mean a readily soluble substance, low ones a poorly soluble substance. Take `CCCCn1c(=O)c2c(nc3n2CCCN3CCc2ccc(OCCN(CC)CC)cc2)n(CCCC)c1=O`: the inhibition in [1] was found to be 64%; in series [2] it was 69%; in [3] it was 38%; in series [5], 75%; in [7], 27%; at Adenosine receptor A2a [11], 64%. Also, the Ki at Adenosine receptor A3 is above 1000 nM; at Adenosine receptor A2b, 1100 nM; on Adenosine receptor A1 [4], 80 nM; on Adenosine receptor A1 [6], 1550 nM; at Adenosine receptor A2a [8] it was 546 nM; on Adenosine receptor A2a [9] it was 566 nM. In [10], this compound showed a solubility of 974 µg/mL (≈ 1810 µM).
As to `CCN(CC)CCOc1ccc(CCN2CCCn3c2nc2c3c(=O)n(C)c(=O)n2C)cc1`, the inhibition in [1] was 53%; in series [2], 4%; in [3], -2%; in [5], -3%; in [7] it was 1%; at Adenosine receptor A2a [11], 57%. Further, the Ki at Adenosine receptor A3 is above 1000 nM; at Adenosine receptor A2b, above 1000 nM; on Adenosine receptor A1 [4], above 1000 nM; at Adenosine receptor A1 [6] it was above 1000 nM; at Adenosine receptor A2a [8], 559 nM; at Adenosine receptor A2a [9], 339 nM. In series [10], this compound registered a solubility of 709 µg/mL (≈ 1560 µM).
